Here are results for one molecule from ChEMBL document CHEMBL1145212, “Fluorinated diaryl sulfides as serotonin transporter ligands: synthesis, structure-activity relationship study, and in vivo evaluation of fluorine-18-labeled compounds as PET imaging agents” (J Med Chem, 2005).

Structures are written as SMILES.

Holding throughout (details): tested as the 18F-labelled form
Assay [1] deals with Sodium-dependent serotonin transporter (Rattus norvegicus) (UniProt P31652). In words: Specific binding of [18F]AFA in rat striatum after GBR-12935 treatment; n=3. It counts as functional, tissue-based. In short, it runs like this:
(§1)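 Rats, three per group, were pretreated iv with blocker at 2 mg/kg in saline, or with saline as control, 10–15 min before tail-vein F-18 radioligand (about 20 µCi). Killed at 60 min and regional %ID/g determined. Specific binding = (region activity − cerebellum activity)/cerebellum activity; mean ± SD.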

For assay [2] the target is unchanged. Put plainly: Specific binding of [18F]AFA in rat thalamus after GBR-12935 treatment; n=3. It counts as functional, tissue-based. In outline:
as §1

The target is the same in assay [3]. Put plainly: Specific binding of [18F]-AFA in rat striatum after citalopram treatment; n=3. It counts as functional, tissue-based. In outline:
as §1

The target is the same in assay [4]. In words: Specific binding of [18F]-AFA in rat striatum after nisoxetine treatment; n=3. The format is functional, tissue-based. In outline: as §1
For assay [5] the target is unchanged. Put plainly: Specific binding of [18F]AFA in rat thalamus after citalopram treatment; n=3. It counts as functional, tissue-based. In short, it runs like this: as §1
Assay [6] shares this target. Put plainly: Specific binding of [18F]AFA in rat thalamus after nisoxetine treatment; n=3. The format is functional, tissue-based. In outline:
as §1

Assay [7] has the same target. Put plainly: Specific binding of [18F]AFA in rat hippocampus after GBR-12935 treatment; n=3. The format is functional, tissue-based. In outline: as §1
Assay [8] has the same target. In words: Specific binding of [18F]AFA in rat hypothalamus after GBR-12935 treatment; n=3. The format is functional, tissue-based. In outline: as §1
For assay [9] the target is unchanged. In words: Specific binding of [18F]AFA in rat hippocampus after citalopram treatment; n=3. The format is functional, tissue-based. In outline: as §1
Assay [10] shares this target. In words: Specific binding of [18F]AFA in rat hippocampus after nisoxetine treatment; n=3. It counts as functional, tissue-based. In short, it runs like this: as §1
For assay [11] the target is unchanged. Put plainly: Specific binding of [18F]AFA in rat frontal cortex after GBR-12935 treatment; n=3. The format is functional, tissue-based. In outline: as §1
Assay [12] has the same target. In words: Specific binding of [18F]AFA in rat hypothalamus after citalopram treatment; n=3. The format is functional, tissue-based. In outline:
as §1

Assay [13] has the same target. In words: Specific binding of [18F]AFA in rat hypothalamus after nisoxetine treatment; n=3. The format is functional, tissue-based. In outline:
as §1

For assay [14] the target is unchanged. In words: Specific binding of [18F]AFA in rat frontal cortex after citalopram treatment; n=3. The format is functional, tissue-based. In outline: as §1
Assay [15] shares this target. Put plainly: Specific binding of [18F]AFA in rat frontal cortex after nisoxetine treatment; n=3. The format is functional, tissue-based. In short, it runs like this:
as §1

The target is the same in assay [16]. Put plainly: Specific binding in rat hypothalamus at 10 min postinjection in vivo. The format is functional, organism-based. In outline:
(§2)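 Male Sprague-Dawley rats, n=3 per time point, received about 20 µCi of F-18 radioligand in saline iv by tail vein and were killed at 10–120 min. %ID/g was measured with decay and tail-residual correction. Hypothalamic specific binding = (%ID/g hypothalamus − %ID/g cerebellum)/%ID/g cerebellum; mean ± SD.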

The target is the same in assay [17]. Put plainly: Specific binding in rat hypothalamus at 30 min postinjection in vivo. It counts as functional, organism-based. In outline: as §2
The target is the same in assay [18]. Put plainly: Specific binding in rat hypothalamus at 60 min postinjection in vivo. It counts as functional, organism-based. In outline:
as §2

The target is the same in assay [19]. In words: Specific binding in rat hypothalamus at 90 min postinjection in vivo. The format is functional, organism-based. In short, it runs like this: as §2
For assay [20] the target is unchanged. In words: Specific binding in rat hypothalamus at 120 min postinjection in vivo. It counts as functional, organism-based. In short, it runs like this: as §2
The species named for assay [21] is Rattus norvegicus. In words: Regional uptake of [18F]AFA in blood of rat pretreated with compound 7f; n=3. The format is functional, organism-based.
For assay [22], the species on record is Rattus norvegicus. In words: Regional uptake of [18F]AFA in cerebellum of rat pretreated with compound 7f; n=3. The format is functional, organism-based.
Assay [23] is filed under the species Rattus norvegicus. Put plainly: Regional uptake of [18F]-AFA in blood of rat pretreated with compound GBR-12935; n=3. The format is functional, organism-based. In outline: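 Male Sprague-Dawley rats, three per group, received blocker (2 mg/kg iv in saline) or saline only (controls) 10–15 min before about 20 µCi of tail-vein F-18 radioligand. Killed 60 min after tracer. Blood and brain regions weighed and gamma-counted. %ID/g was decay- and tail-corrected; mean ± SD.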

The species named for assay [24] is Rattus norvegicus. In words: Regional uptake of [18F]AFA in hippocampus of rat pretreated with compound 7f; n=3. It counts as functional, organism-based.

Sodium-dependent serotonin transporter (Rattus norvegicus), sequence (P31652 whole entry): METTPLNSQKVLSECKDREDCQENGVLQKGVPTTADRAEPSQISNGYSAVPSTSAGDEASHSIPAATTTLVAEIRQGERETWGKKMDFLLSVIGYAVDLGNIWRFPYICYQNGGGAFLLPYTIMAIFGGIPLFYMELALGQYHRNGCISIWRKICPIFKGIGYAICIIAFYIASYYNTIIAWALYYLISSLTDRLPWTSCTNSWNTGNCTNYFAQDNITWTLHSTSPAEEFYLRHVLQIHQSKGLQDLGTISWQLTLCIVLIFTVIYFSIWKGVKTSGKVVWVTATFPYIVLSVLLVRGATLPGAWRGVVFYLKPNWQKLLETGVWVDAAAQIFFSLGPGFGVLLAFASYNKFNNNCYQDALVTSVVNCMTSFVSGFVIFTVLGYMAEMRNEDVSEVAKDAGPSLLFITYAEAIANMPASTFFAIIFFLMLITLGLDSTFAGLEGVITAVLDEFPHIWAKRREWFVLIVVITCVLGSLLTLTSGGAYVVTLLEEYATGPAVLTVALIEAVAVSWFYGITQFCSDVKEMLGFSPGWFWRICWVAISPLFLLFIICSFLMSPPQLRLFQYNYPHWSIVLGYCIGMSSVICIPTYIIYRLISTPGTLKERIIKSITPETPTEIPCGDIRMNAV

As for `CN(C)Cc1ccccc1Sc1ccc(CCCF)cc1N`, the Specific binding in assay [1] turned out to be 0.84 %ID/g; in [2] it was 0.98 %ID/g; in assay [3] it was 0.45 %ID/g; in assay [4], 0.58 %ID/g; in assay [5] it was 0.74 %ID/g; in [6], 0.88 %ID/g. Also, the Specific binding in [7] was determined as 0.77 %ID/g; in assay [8], 0.87 %ID/g; in assay [9], 0.32 %ID/g; in assay [10], 1.02 %ID/g; in assay [11], 0.64 %ID/g; in assay [12] it was 0.66 %ID/g. For the same molecule, the Specific binding in [13] is 0.84 %ID/g; in assay [14] it was 0.84 %ID/g; in assay [15], 0.72 %ID/g; in [16], 0.34 %ID/g; in assay [17], 0.57 %ID/g; in assay [18], 0.85 %ID/g. Besides, the Specific binding (dimensionless ratio) stood at 1.85 in assay [19] and 2.4 in assay [20]. Further, the Uptake in the assay listed under Rattus norvegicus [21] was 0.07 %ID/g; in the assay filed under Rattus norvegicus [22] it was 0.08 %ID/g; in the assay filed under Rattus norvegicus [23] it was 0.09 %ID/g; in the assay listed under Rattus norvegicus [24], 0.08 %ID/g.
